Assay results as given in ChEMBL document CHEMBL3804796, “Discovery of Novel 3,3-Disubstituted Piperidines as Orally Bioavailable, Potent, and Efficacious HDM2-p53 Inhibitors” (ACS Med Chem Lett, 2016).
Values after ≈ are worked out from the molar mass of the structure shown. Active and inactive are the calls of the source. The rule behind the calls is not given here.

How the values were obtained:
CWR22R = assay: Antiproliferative activity against human 22Rv1 cells expressing wild type p53 after 72 hrs by CellTitre-Glo assay; type: functional, cell-based
Method in brief: (§1)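 Cell lines exposed to compound for 72 h; viability read by CellTiter-Glo and IC50 derived. p53 coding-region mutation status of each line established by direct sequencing.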

SJSA-1 [1] = assay: Selectivity ratio of IC50 for human SK-UT-1 cells harboring mutant p53 to IC50 for human SJSA1 cells expressing wild type p53; type: functional
Method in brief: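 Ratio of two IC50s, each from a 72 h CellTiter-Glo viability assay. p53 coding-region status was confirmed by direct sequencing. The ratio is p53-mutant (SK-UT-1) or p53-null (H1299) IC50 divided by wild-type p53 (SJSA-1 or HCT116) IC50.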

Cytochrome P450 1A2 = Cytochrome P450 1A2 (Homo sapiens, UniProt P05177); assay: Inhibition of CYP1A2 (unknown origin); type: ADME
A549 [2] = assay: Antitumor activity against human A549 cells xenografted in nude mouse assessed as tumor growth inhibition at 100 mg/kg, po qd administered with cycle of 3 days on, 4 days off for 30 days relative to control; type: functional; conditions: read-out: TGI
Method in brief: (§2)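 Mice bearing A549 NSCLC xenografts. The test agent was given orally, either daily or intermittently (daily for 3 days, then 4 days off). Paclitaxel was given at 20 mg/kg ip weekly, alone or in combination. Read-out was tumor growth inhibition.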

A549 [3] = assay: Antiproliferative activity against human A549 cells expressing wild type p53 after 72 hrs by CellTitre-Glo assay; type: functional, cell-based; method in brief: as §1
Canis familiaris = assay: Dose normalized AUC (0 to 24 hrs) in dog at 1 mg/kg, po administered as single dose; type: ADME, organism-based, Canis lupus familiaris; conditions: in vivo
Method in brief: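 Single oral dose of 1 mg/kg. Vehicle was 20% HPBCD for mouse and 0.4% HPMC for dog and monkey. Plasma AUC over 0–24 h, dose-normalized, reported in μM·h.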

[4] = Clearance in dog at 1 mg/kg, iv; type: ADME, organism-based, Canis lupus familiaris; conditions: in vivo
A2780 = assay: Antitumor activity against human A2780 cells xenografted in nude mouse harboring wild type p53 assessed as tumor growth inhibition at 50 mg/kg, po bid continuously for 15 days relative to control; type: functional; conditions: 360 h, read-out: TGI
Method in brief: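 Wild-type p53 mice bearing A2780 ovarian xenografts. The test agent was given at 50 mg/kg orally twice daily, continuously. Docetaxel was given at 40 mg/kg ip weekly, twice in total. Each was given alone and in combination. Read-out was tumor growth inhibition.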

[5] = Solubility of compound in pH 7.4 phosphate buffer; type: physicochemical
A549 [6] = assay: Antitumor activity against human A549 cells xenografted in nude mouse assessed as tumor growth inhibition at 100 mg/kg, po qd administered with cycle of 3 days on, 4 days off for 30 days coadministered with 20 mg/kg, ip once weekly paclitaxel relative to control; type: functional; method in brief: as §2
[7] = Fraction unbound in mouse plasma; type: ADME, cell-free
CMLT1 = assay: Antiproliferative activity against human CMLT1 cells expressing wild type p53 after 72 hrs by CellTitre-Glo assay; type: functional, cell-based; method in brief: as §1
[8] = Antitumor activity against human SJSA1 cells xenografted in nude mouse assessed as tumor growth inhibition at 100 mg/kg, po qd administered with cycle of 3 days on, 4 days off for 30 days relative to control; type: functional; conditions: SJSA-1, po, read-out: TGI
Method in brief: (§3)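 Nude mice bearing SJSA-1 osteosarcoma xenografts, n = 5 per group. Oral dosing in 20% HPBCD, given either intermittently (daily, 3 days on/4 days off) or continuously daily. Body weight was monitored against a vehicle control group.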

MOLM-13 = assay: Antiproliferative activity against human MOLM13 cells expressing wild type p53 after 72 hrs by CellTitre-Glo assay; type: functional, cell-based; method in brief: as §1
A549 [9] = assay: Antitumor activity against human A549 cells xenografted in nude mouse assessed as tumor growth inhibition at 200 mg/kg, po qd continuously for 30 days relative to control; type: functional; conditions: 720 h, read-out: TGI; method in brief: as §2
EOL1 = assay: Antiproliferative activity against human EOL-1 cells expressing wild type p53 after 72 hrs by CellTitre-Glo assay; type: functional, cell-based; method in brief: as §1
WM-115 = assay: Antiproliferative activity against human WM115 cells expressing wild type p53 after 72 hrs by CellTitre-Glo assay; type: functional, cell-based; method in brief: as §1
LNCaP = assay: Antiproliferative activity against human LNCAP cells expressing wild type p53 after 72 hrs by CellTitre-Glo assay; type: functional, cell-based; method in brief: as §1
Cytochrome P450 2C8 = Cytochrome P450 2C8 (Homo sapiens, UniProt P10632); assay: Inhibition of CYP2C8 (unknown origin); type: ADME
SJSA-1 [10] = assay: Induction of apoptosis in human SJSA1 cells assessed as caspase 3/7 activation; type: functional, cell-based
[11] = Fraction unbound in monkey plasma; type: ADME, cell-free, Macaca mulatta; conditions: rhesus monkey
[12] = Antiproliferative activity against human SJSA1 cells expressing wild type p53 after 72 hrs by CellTitre-Glo assay; conditions: SJSA-1, 72 h
NCI-H292 = assay: Antiproliferative activity against human NCI-H292 cells expressing wild type p53 after 72 hrs by CellTitre-Glo assay; type: functional, cell-based; method in brief: as §1
NALM-6 = assay: Antiproliferative activity against human NALM6 cells expressing wild type p53 after 72 hrs by CellTitre-Glo assay; type: functional, cell-based; method in brief: as §1
MCF7 = assay: Antiproliferative activity against human MCF7 cells expressing wild type p53 after 72 hrs by CellTitre-Glo assay; type: functional, cell-based; method in brief: as §1
[13] = Antiproliferative activity against p53 null human H1299 cells after 72 hrs by CellTitre-Glo assay; type: functional, cell-based; conditions: NCI-H1299, 72 h
Method in brief: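 Cancer cell lines of known p53 coding-region status (checked by direct sequencing) were exposed to the compound for 72 h. Viability was read with CellTiter-Glo, and the IC50 was taken from these readings.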

[14] = Antitumor activity against human SJSA1 cells xenografted in nude mouse assessed as tumor growth inhibition at 200 mg/kg, po qd administered with cycle of 3 days on, 4 days off for 30 days relative to control; type: functional; conditions: SJSA-1, po, read-out: TGI; method in brief: as §3
hERG (KCNH2) = hERG (KCNH2) (Homo sapiens, UniProt Q12809); assay: Inhibition of human ERG at 6 uM relative to control
Method in brief: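 hERG inhibition measured by voltage clamp at 6 μM compound.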

[15] = Clearance in mouse at 2 mg/kg, iv; type: ADME, organism-based; conditions: in vivo
ACHN = assay: Antiproliferative activity against human ACHN cells expressing wild type p53 after 72 hrs by CellTitre-Glo assay; type: functional, cell-based; method in brief: as §1
SR = assay: Antiproliferative activity against human SR cells expressing wild type p53 after 72 hrs by CellTitre-Glo assay; type: functional, cell-based; method in brief: as §1
A-375 = assay: Antiproliferative activity against human A375 cells expressing wild type p53 after 72 hrs by CellTitre-Glo assay; type: functional, cell-based; method in brief: as §1
KU812 = assay: Antiproliferative activity against human KU812 cells expressing wild type p53 after 72 hrs by CellTitre-Glo assay; type: functional, cell-based; method in brief: as §1
LOX IMVI = assay: Antiproliferative activity against human LOXIMVI cells expressing wild type p53 after 72 hrs by CellTitre-Glo assay; type: functional, cell-based; method in brief: as §1
UACC-62 = assay: Antiproliferative activity against human UACC62 cells expressing wild type p53 after 72 hrs by CellTitre-Glo assay; type: functional, cell-based; method in brief: as §1
[16] = Permeability from apical to basolateral side in human Caco2 cells; type: ADME, cell-based; conditions: Caco-2, read-out: permeability
CESS = assay: Antiproliferative activity against human CESS cells expressing wild type p53 after 72 hrs by CellTitre-Glo assay; type: functional, cell-based; method in brief: as §1

Cytochrome P450 1A2, sequence (P05177 whole entry): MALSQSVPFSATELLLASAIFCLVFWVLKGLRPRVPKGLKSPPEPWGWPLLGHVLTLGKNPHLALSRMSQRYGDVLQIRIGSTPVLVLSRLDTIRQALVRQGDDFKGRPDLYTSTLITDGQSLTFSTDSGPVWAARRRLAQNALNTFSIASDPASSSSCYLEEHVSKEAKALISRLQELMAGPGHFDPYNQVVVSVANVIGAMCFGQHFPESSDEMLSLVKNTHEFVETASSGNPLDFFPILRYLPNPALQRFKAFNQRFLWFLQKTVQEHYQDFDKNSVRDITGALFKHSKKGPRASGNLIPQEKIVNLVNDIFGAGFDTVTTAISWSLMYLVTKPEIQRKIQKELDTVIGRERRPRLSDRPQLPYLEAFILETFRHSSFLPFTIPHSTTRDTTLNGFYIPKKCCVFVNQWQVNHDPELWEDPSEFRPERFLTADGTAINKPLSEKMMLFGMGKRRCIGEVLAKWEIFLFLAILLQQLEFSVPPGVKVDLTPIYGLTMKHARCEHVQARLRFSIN
hERG (KCNH2), sequence (Q12809 whole entry): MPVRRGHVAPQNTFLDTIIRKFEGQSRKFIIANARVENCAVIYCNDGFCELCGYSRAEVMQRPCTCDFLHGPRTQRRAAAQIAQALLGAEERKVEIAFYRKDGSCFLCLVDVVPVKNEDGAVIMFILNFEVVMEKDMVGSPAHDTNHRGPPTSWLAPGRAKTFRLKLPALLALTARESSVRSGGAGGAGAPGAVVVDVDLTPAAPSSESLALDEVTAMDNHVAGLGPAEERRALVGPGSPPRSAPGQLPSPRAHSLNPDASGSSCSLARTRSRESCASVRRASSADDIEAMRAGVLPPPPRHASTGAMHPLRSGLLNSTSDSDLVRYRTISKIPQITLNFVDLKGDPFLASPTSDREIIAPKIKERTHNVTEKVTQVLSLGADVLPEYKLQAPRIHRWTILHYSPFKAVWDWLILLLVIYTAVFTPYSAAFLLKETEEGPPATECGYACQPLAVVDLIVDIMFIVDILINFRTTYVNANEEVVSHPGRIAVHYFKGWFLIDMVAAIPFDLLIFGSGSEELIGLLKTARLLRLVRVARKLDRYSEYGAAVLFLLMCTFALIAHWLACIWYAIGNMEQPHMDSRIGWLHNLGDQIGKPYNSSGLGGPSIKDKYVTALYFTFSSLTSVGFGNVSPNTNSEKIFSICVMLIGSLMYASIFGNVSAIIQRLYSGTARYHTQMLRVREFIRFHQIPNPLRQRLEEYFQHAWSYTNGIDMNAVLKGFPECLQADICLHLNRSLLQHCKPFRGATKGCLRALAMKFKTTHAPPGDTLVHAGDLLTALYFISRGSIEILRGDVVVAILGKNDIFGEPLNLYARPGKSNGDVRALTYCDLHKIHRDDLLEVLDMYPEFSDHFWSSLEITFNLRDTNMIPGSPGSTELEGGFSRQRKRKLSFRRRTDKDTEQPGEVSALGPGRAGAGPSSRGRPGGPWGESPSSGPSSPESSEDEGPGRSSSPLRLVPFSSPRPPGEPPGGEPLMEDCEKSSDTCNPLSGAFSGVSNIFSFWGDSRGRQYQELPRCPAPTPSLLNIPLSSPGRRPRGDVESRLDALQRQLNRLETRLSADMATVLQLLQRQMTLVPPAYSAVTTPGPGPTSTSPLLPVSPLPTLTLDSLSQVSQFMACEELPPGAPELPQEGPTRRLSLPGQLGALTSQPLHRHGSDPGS
Cytochrome P450 2C8, sequence (P10632 whole entry): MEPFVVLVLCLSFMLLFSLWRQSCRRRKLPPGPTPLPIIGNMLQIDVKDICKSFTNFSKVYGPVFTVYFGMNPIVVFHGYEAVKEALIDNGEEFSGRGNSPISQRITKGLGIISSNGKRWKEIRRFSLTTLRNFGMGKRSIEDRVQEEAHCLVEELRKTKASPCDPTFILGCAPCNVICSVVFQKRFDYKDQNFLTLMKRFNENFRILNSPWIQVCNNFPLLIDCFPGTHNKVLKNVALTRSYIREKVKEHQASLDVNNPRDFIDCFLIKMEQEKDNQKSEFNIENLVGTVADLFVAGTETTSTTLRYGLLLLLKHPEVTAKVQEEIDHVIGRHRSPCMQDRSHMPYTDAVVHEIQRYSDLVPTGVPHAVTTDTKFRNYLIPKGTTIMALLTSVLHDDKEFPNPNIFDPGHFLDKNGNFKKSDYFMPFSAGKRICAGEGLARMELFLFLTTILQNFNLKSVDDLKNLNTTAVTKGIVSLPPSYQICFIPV

## CCC[C@H]1N(C(=O)c2cnccc2C(F)(F)F)CCC[C@@]1(Oc1csc(C(F)(F)F)c1)C(=O)N1CCN(c2ccccc2OCCCC(=O)O)CC1
CWR22R
  Activity: Active
SJSA-1 [1]
  Ratio IC50: >500
Cytochrome P450 1A2
  IC50: > 50 µM
A549 [2]
  inhibition in vivo at 100 mg/kg: 27%
A549 [3]
  Activity: Active
Canis familiaris
  AUC/dose: 5.8 µM·h
[4]
  clearance: 4.1 mL/min/kg
A2780
  inhibition in vivo at 50 mg/kg: 41%
[5]
  solubility: 100 µM (≈ 75.7 µg/mL)
A549 [6]
  TGI: 85%
[7]
  fraction unbound: 0.03
CMLT1
  Activity: Active
[8]
  inhibition in vivo at 100 mg/kg: 31%
MOLM-13
  Activity: Active
A549 [9]
  inhibition in vivo at 200 mg/kg: 75%
EOL1
  Activity: Active
WM-115
  Activity: Active
LNCaP
  Activity: Active
Cytochrome P450 2C8
  IC50: > 50 µM
SJSA-1 [10]
  IC50: 0.09 µM
[11]
  fraction unbound: 0.05
[12]
  IC50: 0.08 µM
NCI-H292
  Activity: Active
NALM-6
  Activity: Active
MCF7
  Activity: Active
[13]
  IC50: > 50 µM
[14]
  inhibition in vivo at 200 mg/kg: 49%
hERG (KCNH2)
  inhibition at 6 µM: 20%
[15]
  clearance: 133 mL/min/kg
ACHN
  Activity: Active
SR
  Activity: Active
A-375
  Activity: Active
KU812
  Activity: Active
LOX IMVI
  Activity: Active
UACC-62
  Activity: Active
[16]
  Papp A→B: 18 ×10⁻⁶ cm/s
CESS
  Activity: Active
